Data set [1] addresses T1, 3-oxo-5-alpha-steroid 4-dehydrogenase 1 (Homo sapiens) (UniProt P18405).
T1 sequence (whole entry): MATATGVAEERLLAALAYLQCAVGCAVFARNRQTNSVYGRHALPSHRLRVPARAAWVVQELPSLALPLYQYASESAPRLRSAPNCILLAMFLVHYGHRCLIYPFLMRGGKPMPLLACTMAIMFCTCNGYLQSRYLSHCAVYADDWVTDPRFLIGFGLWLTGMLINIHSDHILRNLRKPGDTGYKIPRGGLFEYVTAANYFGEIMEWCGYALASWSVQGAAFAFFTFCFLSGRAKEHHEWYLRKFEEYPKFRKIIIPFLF
The experiment in a line: Inhibition of human 5alpha-1 reductase expressed in HEK293 cells assessed as suppression of conversion of [3]androstenedione at 10 uM incubated for 30 mins by radioactivity-based HPLC analysis. The format is cell-based. The procedure, abridged:
(§1)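 Stably transfected HEK293 lines expressing 5AR-1 (HEK-I) or 5AR-2 (HEK-II) were sonicated in saccharose/Tris/EDTA buffer. The suspension was incubated at 37 °C for 30 min with 500 nM androstenedione solution plus [3H]androstenedione and an NADP/glucose/G6PDH regenerating system. Test compounds were added in 2% DMSO. The reaction was stopped with ether; steroids were extracted and analysed by radio-HPLC.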

Data set [2] deals with T1, 3-oxo-5-alpha-steroid 4-dehydrogenase 1 (Homo sapiens). The experiment in a line: Inhibition of human 5alpha-1 reductase expressed in HEK293 cells assessed as suppression of conversion of [3]androstenedione at 2 uM incubated for 30 mins by radioactivity-based HPLC analysis. The format is cell-based. The procedure, abridged:
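Lysates of stably transfected HEK293 cells (80% confluent cells sonicated in 300 mM saccharose, 5 mM Tris–HCl, 0.1 mM EDTA). Master mix: Tris buffer, androstenedione (500 nM solution) plus tracer [3H]androstenedione, NADP/glucose/glucose-6-P-dehydrogenase regenerating system; compound added in 2% DMSO. Cell suspension mixed 1:1 with master mix, 37 °C for 30 min. Stopped with ether; steroids extracted, dried, taken up in methanol, radio-HPLC.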

Data set [3] concerns the target T2, 3-oxo-5-alpha-steroid 4-dehydrogenase 2 (Homo sapiens) (UniProt P31213).
T2 sequence (whole entry): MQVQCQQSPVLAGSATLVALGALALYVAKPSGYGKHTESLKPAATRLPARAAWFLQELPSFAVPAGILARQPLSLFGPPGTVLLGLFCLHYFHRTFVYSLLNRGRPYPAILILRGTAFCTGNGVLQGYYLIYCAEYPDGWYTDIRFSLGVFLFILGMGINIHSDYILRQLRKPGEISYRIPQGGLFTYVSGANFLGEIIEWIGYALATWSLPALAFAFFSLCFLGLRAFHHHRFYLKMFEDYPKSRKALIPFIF
In words: Inhibition of human 5alpha-2 reductase expressed in HEK293 cells assessed as suppression of conversion of [3]androstenedione at 10 uM incubated for 30 mins by radioactivity-based HPLC analysis. The format is cell-based. The procedure, abridged:
as §1

In data set [4] the target is T2, 3-oxo-5-alpha-steroid 4-dehydrogenase 2 (Homo sapiens). The experiment in a line: Inhibition of human 5alpha-2 reductase expressed in HEK293 cells assessed as suppression of conversion of [3]androstenedione at 2 uM incubated for 30 mins by radioactivity-based HPLC analysis. The class given is cell-based. Summed up:
as §1

The nature of data set [5]: Cytotoxicity against human DU145 cells by rapid colorimetric assay. The format is functional, cell-based, DU-145. The procedure, abridged:
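Antiproliferative test on DU-145 cells using the Mosmann method. Seven concentrations were tested in culture medium.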

Data set [6] has as its system Rattus norvegicus. In words: Increase in body weight gain in male wistar rat at 5ml/kg, po qd measured on 15th day after 24 hrs of last dose (Rvb=9.412+/-1.632g%). The format is ADME, organism-based. Conditions: in vivo; call rule not given here.
Data set [7] has as its system Rattus norvegicus. The experiment in a line: Effect on organ weight in male wistar rat assessed as liver tissue weight per 100g at 5ml/kg, po qd measured on 15th day after 24 hrs of last dose (Rvb=2.994+/- 0.254 g/100g). The class given is ADME, organism-based. The settings on record: in vivo.
Data set [8] deals with Rattus norvegicus. The experiment in a line: Effect on organ weight in male wistar rat assessed as ventral prostate tissue weight per 100g at 5ml/kg, po qd measured on 15th day after 24 hrs of last dose (Rvb=59.494+/- 4.733 mg/100g). The class given is functional, Prostate gland.
In data set [9] the test system is Rattus norvegicus. In words: Effect on organ weight in male wistar rat assessed as dorsal prostate tissue weight per 100g at 5ml/kg, po qd measured on 15th day after 24 hrs of last dose (Rvb=50.325+/-7.519 mg/100g). The format is functional, Prostate gland.
Data set [10] has as its system Rattus norvegicus. In words: Effect on organ weight in male wistar rat assessed as seminal vesicles tissue weight per 100g at 5ml/kg, po qd measured on 15th day after 24 hrs of last dose (Rvb=175.439+/-12.833 mg/100g). The class given is ADME, organism-based. Conditions: in vivo.
Data set [11] has as its system Rattus norvegicus. The experiment in a line: Effect on organ weight in male wistar rat assessed testis tissue weight per 100g at 5ml/kg, po qd measured on 15th day after 24 hrs of last dose (Rvb=1054.099+/- 55.648 mg/100g). The format is ADME, organism-based. Conditions: in vivo.
Data set [12] has as its system Rattus norvegicus. In words: Effect on organ weight in male wistar rat assessed as adrenal tissue weight per 100g at 5ml/kg, po qd measured on 15th day after 24 hrs of last dose (Rvb=14.762 +/-0.600 mg/100g). The format is ADME, organism-based. Conditions: in vivo.
Data set [13] has as its system Rattus norvegicus. In words: Effect on organ weight in male wistar rat assessed as vas deferens tissue weight per 100g at 5ml/kg, po qd measured on 15th day after 24 hrs of last dose (Rvb=67.613+/-3.248 mg/100g). The class given is functional.
Data set [14] has as its system Rattus norvegicus. In words: Effect on organ weight in male wistar rat assessed as epididymis tissue weight per 100g at 5ml/kg, po qd measured on 15th day after 24 hrs of last dose (Rvb=187.356+/- 5.961 mg/100g). The class given is functional.
Data set [15] relates to Rattus norvegicus. In words: Decrease in ventral prostate organ weight in male wistar rat at 5ml/kg, po qd measured on 15th day after 24 hrs of last dose. The format is functional, Prostate gland. On the set-up: scale not given: the % may be the effect or the level left.
In data set [16] the test system is Rattus norvegicus. In words: Decrease in dorsal prostate organ weight in male wistar rat at 5ml/kg, po qd measured on 15th day after 24 hrs of last dose. The format is functional, Prostate gland. Set-up: scale not given: the % may be the effect or the level left.
Data set [17] concerns Rattus norvegicus. The experiment in a line: Decrease in vas deferens organ weight in male wistar rat at 5ml/kg, po qd measured on 15th day after 24 hrs of last dose. The class given is functional. Set-up: scale not given: the % may be the effect or the level left.
In data set [18] the test system is Rattus norvegicus. The experiment in a line: Decrease in epididymis organ weight in male wistar rat at 5ml/kg, po qd measured on 15th day after 24 hrs of last dose. The class given is functional. Set-up: scale not given: the % may be the effect or the level left.
In data set [19] the test system is Rattus norvegicus. The experiment in a line: Toxicity in male wistar rat assessed induction of mortality at 5ml/kg, po qd measured on 15th day after 24 hrs of last dose. The format is organism-based. Conditions: in vivo. The procedure, abridged: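 Mature male Wistar rats, groups of 5, standard diet. Compounds suspended in 0.50% CMC sodium given orally at 5 ml/kg once daily for 14 days; controls received vehicle only. Animals weighed and killed under ether on day 15, 24 h after last dose.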

Data set [20] addresses T3, 3-oxo-5-alpha-steroid 4-dehydrogenase 2 (Homo sapiens, UniProt P31213).
T3 sequence (P31213 whole entry): T2 sequence (whole entry)
In words: Inhibition of human 5alpha-2 reductase expressed in HEK293 cells assessed as suppression of conversion of [3]androstenedione incubated for 30 mins by radioactivity-based HPLC analysis. The format is cell-based. Summed up: as §1

Data set [21] has as its target T4, 3-oxo-5-alpha-steroid 4-dehydrogenase 1 (Homo sapiens, UniProt P18405).
T4 sequence (P18405 whole entry): T1 sequence (whole entry)
The experiment in a line: Inhibition of human 5alpha-1 reductase expressed in HEK293 cells assessed as suppression of conversion of [3]androstenedione incubated for 30 mins by radioactivity-based HPLC analysis. The format is cell-based. Summed up:
as §1

Usually inhibition stands for the drop in the measured response relative to a control, in per cent. Broadly, the IC50 is the concentration needed to halve the response being measured. In the case of `C[C@]12CC[C@H]3[C@@H](CC=C4C=C(c5nnn[nH]5)CC[C@@H]43)[C@@H]1CCC2=O`, the inhibition was found to be 79.7% in [1], 36.2% in [2], 79.7% in data set [3] and 60.6% in [4]. For the same compound, in data set [5] (Homo sapiens, DU-145, read-out: IC50), the IC50 was 536000 nM. Besides, the Activity is reported as 21.51 g% in the data set with Rattus norvegicus [6]; 3.457 g in the data set on Rattus norvegicus [7]; 56.124 mg in the data set on Rattus norvegicus [8]; 46.695 mg with Rattus norvegicus [9]; 188.757 mg with Rattus norvegicus [10]; 1350.787 mg in the data set on Rattus norvegicus [11]. For the same compound, the Activity came out at 19.76 mg in the data set with Rattus norvegicus [12]; 59.232 mg with Rattus norvegicus [13]; 180.908 mg with Rattus norvegicus [14]; 5.66% in the data set on Rattus norvegicus [15]; 7.21% in the data set on Rattus norvegicus [16]; 12.4% in the data set on Rattus norvegicus [17]. The Activity in the data set with Rattus norvegicus [18] was 3.44%; in the data set with Rattus norvegicus [19], “Non-toxic”.

For the compound `CC(=O)C1CC[C@H]2[C@@H]3CC=C4C=C(c5nnn[nH]5)CC[C@]4(C)[C@H]3CC[C@]12C` (stereo not given in full), the inhibition in data set [1] came out at 95%; in data set [2], 82.6%; in data set [3] it was 100%; in [4] it was 100%. For the same compound, the IC50 was 15.6 nM in data set [20], “Not Active” in data set [5] (du-145) and 547 nM in data set [21]. Further, the Activity is reported as 8.328 g% in the data set on Rattus norvegicus [6]; 3.649 g in the data set with Rattus norvegicus [7]; 38.433 mg in the data set with Rattus norvegicus [8]; 41.379 mg in the data set with Rattus norvegicus [9]; 78.265 mg in the data set on Rattus norvegicus [10]; 844.538 mg in the data set on Rattus norvegicus [11]. Further, the Activity was found to be 17.762 mg in the data set with Rattus norvegicus [12]; 29.009 mg in the data set with Rattus norvegicus [13]; 127.85 mg in the data set on Rattus norvegicus [14]; 35.4% in the data set with Rattus norvegicus [15]; 17.78% in the data set on Rattus norvegicus [16]; 57.1% in the data set on Rattus norvegicus [17]. In addition, the values for the Activity in the data set with Rattus norvegicus [18] and in the data set with Rattus norvegicus [19] were 31.76% and “Non-toxic”, respectively.

In the case of `C[C@]12CCC(c3nnn[nH]3)=CC1=CC[C@@H]1[C@@H]2CC[C@]2(C)C(=O)CC[C@@H]12`, the inhibition in data set [1] was found to be 81.1%; in data set [2], 38.7%; in [3], 100%; in data set [4] it was 100%. Moreover, the 50% inhibitory concentration (IC50) in data set [20] is 83.8 nM; in [5] (du-145) it was “Not Active”. Also, the Activity is 18.382 g% in the data set on Rattus norvegicus [6]; 3.257 g in the data set on Rattus norvegicus [7]; 38.551 mg with Rattus norvegicus [8]; 42.651 mg in the data set on Rattus norvegicus [9]; 95.251 mg with Rattus norvegicus [10]; 1090.046 mg with Rattus norvegicus [11]. The Activity in the data set with Rattus norvegicus [12] turned out to be 17.986 mg; with Rattus norvegicus [13], 27.646 mg; in the data set with Rattus norvegicus [14], 119.445 mg; with Rattus norvegicus [15], 35.2%; in the data set with Rattus norvegicus [16] it was 15.25%; in the data set on Rattus norvegicus [17], 59.11%. Besides, the results for the Activity in the data set on Rattus norvegicus [18] and in the data set with Rattus norvegicus [19] were 36.25% and “Non-toxic”, respectively.
